According to ChEMBL document CHEMBL5532753, “Bipyraloxifene - a modified raloxifene vector against triple-negative breast cancer” (RSC Med Chem, 2024):
pIC50: −log10 of the molar value. The source made the active and inactive calls. The rule behind the calls is not given here.

Columns and labels:
[1] = test system: MDA-MB-231; assay: Antiproliferative activity against human MDA-MB-231 cells assessed as reduction in cell viability at IC50 concentration incubated for 72 hrs in presence of chloroquine by crystal violet staining based assay; format: functional
[2] = test system: MDA-MB-231; assay: Induction of apoptosis in human MDA-MB-231 cells assessed as necrotic cells at IC50 concentration incubated for 72 hrs by Annexin V/propidium iodide staining based flow cytometry analysis (reference value: 1.11 %); format: functional
[3] = test system: U-251; assay: Antiproliferative activity against human U-251 cells assessed as reduction in cell viability by measuring number of adherent cells incubated for 72 hrs by crystal violet staining based assay; format: functional; conditions: U-251, 72 h
Procedure, shortened: (§1)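 Adherent tumour lines grown in HEPES-buffered RPMI-1640 with 10% heat-inactivated FCS, 2 mM L-glutamine, 0.01% sodium pyruvate, penicillin/streptomycin, 37 °C, 5% CO2. Seeding per well: MCF-7 7 × 10³, MDA-MB-231 4 × 10³, MDA-MB-361 6 × 10³, U251 2 × 10³. Cells seeded overnight, then exposed to a dose range for 72 h from 20 mM DMSO stocks diluted in medium. Washed, fixed, read by MTT or CV. IC50 given as mean ± SD of at least three independent experiments.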

[4] = test system: MDA-MB-231; assay: Antiproliferative activity against human MDA-MB-231 cells assessed as reduction in cell viability at IC50 concentration incubated for 72 hrs in presence of 3-MA by crystal violet staining based assay; format: functional
[5] = test system: MDA-MB-231; assay: Induction of autophagy in human MDA-MB-231 cells at IC50 concentration incubated for 72 hrs by acridine orange staining based flow cytometry analysis; format: functional, cell-based
[6] = test system: MDA-MB-231; assay: Antiproliferative activity against human MDA-MB-231 cells assessed as reduction in cell viability by measuring total mitochondrial respiration incubated for 72 hrs by MTT assay; format: functional, cell-based; conditions: MDA-MB-231, 72 h; procedure, shortened: as §1
[7] = test system: MDA-MB-231; assay: Induction of apoptosis in human MDA-MB-231 cells assessed as chromatin condensation incubated for 72 hrs by propidium iodide staining based fluorescence microscopy analysis; format: functional, cell-based
[8] = test system: MDA-MB-231; assay: Induction of apoptosis in human MDA-MB-231 cells assessed as late apoptotic cells at IC50 concentration incubated for 72 hrs by Annexin V/propidium iodide staining based flow cytometry analysis (reference value: 3.19 %); format: functional
[9] = Cytotoxicity against mouse Peritoneal exudate cell assessed as reduction in cell viability by measuring number of adherent cells incubated for 72 hrs by crystal violet staining based assay; format: toxicity
Procedure, shortened: (§2)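 Mouse peritoneal exudate cells were exposed to a dose range for 72 h, and viability was read by MTT (mitochondrial respiration) or CV (adherent cells). Compounds came from 20 mM DMSO stocks diluted in medium. IC50 given as mean ± SD.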

[10] = test system: MDA-MB-231; assay: Induction of autophagy in human MDA-MB-231 cells assessed as increase in granularity of the cellular cytoplasm at IC50 concentration incubated for 72 hrs by flow cytometric analysis
[11] = test system: MDA-MB-361; assay: Antiproliferative activity against human MDA-MB-361 cells assessed as reduction in cell viability by measuring total mitochondrial respiration incubated for 72 hrs by MTT assay; format: functional, cell-based; conditions: MDA-MB-361, 72 h; procedure, shortened: as §1
[12] = test system: MDA-MB-231; assay: Induction of apoptosis in human MDA-MB-231 cells assessed as early apoptotic cells at IC50 concentration incubated for 72 hrs by Annexin V/propidium iodide staining based flow cytometry analysis (reference value: 0.72 %); format: functional
[13] = test system: MCF7; assay: Antiproliferative activity against human MCF7 cells assessed as reduction in cell viability by measuring number of adherent cells incubated for 72 hrs by crystal violet staining based assay; format: functional; conditions: MCF7, 72 h; procedure, shortened: as §1
[14] = test system: MDA-MB-231; assay: Induction of apoptosis in human MDA-MB-231 cells assessed as caspase activation incubated for 72 hrs by Apostat staining based flow cytometry analysis; format: functional, cell-based
[15] = test system: MDA-MB-231; assay: Induction of ROS production in human MDA-MB-231 cells assessed as oxidative burst incubated for 72 hrs by DHR staining based flow cytometry analysis; format: functional, cell-based
Procedure, shortened: (§3)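 MDA-MB-231 cells were treated for 72 h, then pre-stained with 1 µM dihydrorhodamine 123 for 20 min at 37 °C. After PBS washing and trypsinisation, ROS/RNS were read by flow cytometry.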

[16] = test system: MDA-MB-231; assay: Induction of RNS production in human MDA-MB-231 cells assessed as oxidative burst incubated for 72 hrs by DHR staining based flow cytometry analysis; format: functional, cell-based; procedure, shortened: as §3
[17] = test system: MDA-MB-231; assay: Induction of apoptosis in human MDA-MB-231 cells assessed as abnormal cell size incubated for 72 hrs by propidium iodide staining based fluorescence microscopy analysis; format: functional
[18] = test system: MDA-MB-231; assay: Induction of apoptosis in human MDA-MB-231 cells assessed as abnormal cell shape incubated for 72 hrs by propidium iodide staining based fluorescence microscopy analysis; format: functional
[19] = test system: U-251; assay: Antiproliferative activity against human U-251 cells assessed as reduction in cell viability by measuring total mitochondrial respiration incubated for 72 hrs by MTT assay; format: functional, cell-based; conditions: U-251, 72 h; procedure, shortened: as §1
[20] = Cytotoxicity against mouse Peritoneal exudate cell assessed as reduction in cell viability by measuring total mitochondrial respiration incubated for 72 hrs by MTT assay; format: toxicity, cell-based; conditions: peritoneal exudate cells; procedure, shortened: as §2
[21] = test system: MDA-MB-231; assay: Induction of apoptosis in human MDA-MB-231 cells assessed as increase in cell nuclei incubated for 72 hrs by propidium iodide staining based fluorescence microscopy analysis; format: functional
[22] = test system: MDA-MB-231; assay: Antiproliferative activity against human MDA-MB-231 cells assessed as reduction in cell viability by measuring number of adherent cells incubated for 72 hrs by crystal violet staining based assay; format: functional; conditions: MDA-MB-231, 72 h; procedure, shortened: as §1
[23] = test system: MCF7; assay: Antiproliferative activity against human MCF7 cells assessed as reduction in cell viability by measuring total mitochondrial respiration incubated for 72 hrs by MTT assay; format: functional, cell-based; conditions: MCF7, 72 h; procedure, shortened: as §1
[24] = test system: MDA-MB-361; assay: Antiproliferative activity against human MDA-MB-361 cells assessed as reduction in cell viability by measuring number of adherent cells incubated for 72 hrs by crystal violet staining based assay; format: functional; conditions: MDA-MB-361, 72 h; procedure, shortened: as §1
[25] = test system: MDA-MB-231; assay: Induction of apoptosis in human MDA-MB-231 cells assessed as viable cells at IC50 concentration incubated for 72 hrs by Annexin V/propidium iodide staining based flow cytometry analysis (reference value: 95.0 %); format: functional
[26] = Selectivity index, ratio of IC50 for cytotoxicity against mouse Peritoneal exudate cell assessed as reduction in cell viability by measuring total mitochondrial respiration to IC50 for antiproliferative activity against human MDA-MB-231 cells assessed as reduction in cell viability by measuring total mitochondrial respiration; format: toxicity, cell-based; conditions: mouse peritoneal exudate cells versus human MDA-MB-231 cells, read-out: Ratio IC50
Procedure, shortened: (§4)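 Selectivity index is the IC50 in normal mouse peritoneal exudate cells divided by the IC50 in MDA-MB-231. Both IC50s come from 72 h dose-range treatment, read by the same assay: CV (adherent cells) or MTT (mitochondrial respiration).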

[27] = Selectivity index, ratio of IC50 for cytotoxicity against mouse Peritoneal exudate cell assessed as reduction in cell viability by measuring number of adherent cells to IC50 for antiproliferative activity against human MDA-MB-231 cells assessed as reduction in cell viability by measuring number of adherent cells; format: toxicity, cell-based; conditions: mouse peritoneal exudate cells versus human MDA-MB-231 cells, read-out: Ratio IC50; procedure, shortened: as §4

Compound	Activity [1]	Activity [2]	pIC50 [3]	Activity [4]	Activity [5]	pIC50 [6]	Activity [7]	Activity [8]	IC50 at 72 h [9]	Activity [10]	pIC50 [11]	Activity [12]	pIC50 [13]	Activity [14]	Activity [15]	Activity [16]	Activity [17]	Activity [18]	pIC50 [19]	IC50 at 72 h [20]	also measured
O=C(c1ccc(OCCN2CCCCC2)cc1)c1c(-c2ccc(O)cc2)sc2cc(O)ccc12 [RALOXIFENE]	Active	0.93%	4.63	Active	Active	4.72	Active	11.5%	20.4 µM	Active	4.65	20.6%	4.67	Active	Active	Active	Active	Active	4.72	18.3 µM	Activity [21]: Active; pIC50 [22]: 4.66; pIC50 [23]: 4.77; pIC50 [24]: 4.41; Activity [25]: 67%
COc1ccc(-c2sc3cc(OC)ccc3c2C(=O)c2ccc(OCc3ccnc(-c4ccccn4)c3)cc2)cc1	Active	1.01%	5.59	Active	Active	5.80	Active	23.3%	18.9 µM	Active	5.20	29.3%	5.62	Active	Active	Active	Active	Active	5.66	15.4 µM	selectivity ratio [26]: 9.5; selectivity ratio [27]: 12.6; Activity [21]: Active; pIC50 [22]: 5.82; pIC50 [23]: 5.67; pIC50 [24]: < 4.00; Activity [25]: 46.4%
